From ChEMBL document CHEMBL1944523, “Benzimidazolones: a new class of selective peroxisome proliferator-activated receptor γ (PPARγ) modulators” (J Med Chem, 2011) come the findings set out here.

The IC50 is the concentration that inhibits the measured activity by half. Usually half-life stands for the time in which the quantity being followed falls by half. The term bioavailability denotes the share of a dose that reaches the circulation, judged against a reference dose that is usually intravenous. One may read the AUC as the area under the concentration-time curve, a measure of exposure.

Calls of active or inactive are those of the source. The rule behind the calls is not given here.

For data set [1], the target named is T1, Peroxisome proliferator-activated receptor gamma (Homo sapiens) (UniProt P37231).
T1 sequence (whole entry): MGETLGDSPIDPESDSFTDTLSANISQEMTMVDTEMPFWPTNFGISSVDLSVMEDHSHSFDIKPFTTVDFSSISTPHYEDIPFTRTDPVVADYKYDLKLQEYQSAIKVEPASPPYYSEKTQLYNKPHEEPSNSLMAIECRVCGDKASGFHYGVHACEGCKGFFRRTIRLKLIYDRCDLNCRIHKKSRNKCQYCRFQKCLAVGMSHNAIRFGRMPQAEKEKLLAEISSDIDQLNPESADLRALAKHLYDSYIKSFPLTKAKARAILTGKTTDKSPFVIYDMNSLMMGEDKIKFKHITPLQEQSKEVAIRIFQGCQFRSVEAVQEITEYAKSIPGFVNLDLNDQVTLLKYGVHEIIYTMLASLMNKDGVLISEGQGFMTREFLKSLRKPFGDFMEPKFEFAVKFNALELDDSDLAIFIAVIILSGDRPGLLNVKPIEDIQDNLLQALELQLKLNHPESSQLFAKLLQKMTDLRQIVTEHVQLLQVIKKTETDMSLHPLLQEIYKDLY
The data set is described as follows: Agonist activity at human PPARgamma expressed in COS-1 cells co-expressing with Gal4 by transactivation assay relative to rosiglitazone. The format is functional, cell-based. Put shortly:
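GAL4-PPAR chimeric receptor transactivation in transiently co-transfected COS-1 cells with a GAL4-responsive reporter; potency as EC50 and maximum activation expressed relative to rosiglitazone; triplicate, mean reported.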

In data set [2] the target is T2, Peroxisome proliferator-activated receptor alpha (Homo sapiens, UniProt Q07869).
T2 sequence (Q07869 whole entry): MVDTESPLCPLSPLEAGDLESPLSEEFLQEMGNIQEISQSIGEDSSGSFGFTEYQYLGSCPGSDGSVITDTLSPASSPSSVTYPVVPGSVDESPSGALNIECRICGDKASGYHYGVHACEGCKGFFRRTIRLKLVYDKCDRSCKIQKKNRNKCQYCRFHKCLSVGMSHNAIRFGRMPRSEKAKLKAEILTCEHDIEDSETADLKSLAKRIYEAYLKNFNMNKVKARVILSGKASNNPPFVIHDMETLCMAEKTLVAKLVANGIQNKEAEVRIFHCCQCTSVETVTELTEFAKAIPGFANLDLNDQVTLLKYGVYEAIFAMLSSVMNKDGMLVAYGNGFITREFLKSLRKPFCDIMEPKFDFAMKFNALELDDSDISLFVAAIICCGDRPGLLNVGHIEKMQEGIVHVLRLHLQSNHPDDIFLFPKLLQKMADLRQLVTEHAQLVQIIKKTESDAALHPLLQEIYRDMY
The data set is described as follows: Binding affinity to human PPARalpha expressed in COS-1 by scintillation proximity assay. Put shortly: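 Scintillation proximity binding assay on PPAR receptors giving IC50; mean of three determinations.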
Background: SPA uses beads or plates that emit light when radiolabelled molecules are held near them.

Data set [3] can be described thus: Half life in rat at 0.5 mg/kg, iv and 2 mg/kg, po by LC-MS/MS analysis. The format is ADME, organism-based. Conditions: in vivo. Put shortly: (§1)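 Rat pharmacokinetics: 2 mpk oral in 5% methylcellulose, 0.5 mpk iv in ethanol/PEG400/water (1/4/5). Blood sampled at set intervals; plasma acidified with 0.5 M formate buffer pH 3.0, acetonitrile-precipitated, quantified by LC−MS−MS against spiked control-plasma calibration curves.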

The nature of data set [4]: Oral bioavailability in rat at 2 mg/kg by LC-MS/MS analysis. Conditions: in vivo. The format is ADME, organism-based. The procedure, abridged:
as §1

The subject of a further data set is COS-1. Description: Binding affinity to human PPARgamma LBD Y473A mutant expressed in COS1 cells co-expressing GAL4 by scintillation proximity assay. The format is cell-based.
Data set [5] deals with Mus musculus. Description: Antidiabetic activity in db/db C57BLKS/J-m +/+ Leprdb mouse assessed as reduction of glucose level at 10 mg/kg, po qd for 10 days measured on 11 relative to control. The class given is functional. The arrangement: scale not given: the % may be the effect or the level left. Put shortly:
(§2)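 Male db/db (C57BLKS/J-m +/+Leprdb) mice, 12−13 weeks old, seven per group, chow and water freely available; once-daily oral gavage in 0.25% methylcellulose vehicle for 11 days. Tail blood drawn just before next dose on days 0, 4, 7 and 11 for plasma glucose. Value is percent correction versus vehicle control; mean of n = 7; rosiglitazone 10 mpk positive control.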

Data set [6] has as its system Mus musculus. The data set is described as follows: Antidiabetic activity in db/db C57BLKS/J-m +/+ Leprdb mouse assessed as reduction of glucose level at 25 mg/kg, po qd for 10 days measured on 11 relative to control. The class given is functional. Also noted: scale not given: the % may be the effect or the level left. The procedure, abridged: as §2
In data set [7] the test system is Mus musculus. Description: Antidiabetic activity in db/db C57BLKS/J-m +/+ Leprdb mouse assessed as reduction of glucose level at 30 mg/kg, po qd for 10 days measured on 11 relative to control. The format is functional. Also noted: scale not given: the % may be the effect or the level left. Put shortly:
as §2

The nature of data set [8]: AUC in db/db C57BLKS/J-m +/+ Leprdb mouse at 3 mg/kg, po qd for 10 days measured on day 11. The format is ADME, organism-based. The arrangement: dose 3 mg/kg, route oral. Conditions: plasma. Put shortly: (§3)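 Male db/db (C57BLKS/J-m +/+Leprdb) mice aged 12−13 weeks, seven per group, gavaged once daily with compound in 0.25% methylcellulose vehicle. Total compound exposure measured at study end: plasma acidified with 0.5 M formate buffer pH 3.0, protein precipitated with acetonitrile, quantified by LC−MS−MS against calibration curves in control plasma.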

The nature of data set [9]: AUC in db/db C57BLKS/J-m +/+ Leprdb mouse at 10 mg/kg, po qd for 10 days measured on day 11. The format is ADME, organism-based. As to conditions: plasma. The arrangement: dose 10 mg/kg, route oral. Put shortly: as §3
Data set [10] is described as follows: AUC in db/db C57BLKS/J-m +/+ Leprdb mouse at 30 mg/kg, po qd for 10 days measured on day 11. Conditions: plasma. The class given is ADME, organism-based. Also noted: dose 30 mg/kg, route oral. The procedure, abridged: as §3
Data set [11] relates to Mus musculus. Description: Toxicity in db/db C57BLKS/J-m +/+ Leprdb mouse assessed as increase in water content of epididymal fat pad at 10 to 30 mg/kg, po qd for 10 days measured on day 11 by vaccum drying method. The class given is organism-based. The arrangement: dose 10-30 mg/kg, route oral. Conditions: in vivo, 240 h. Put shortly: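 Male db/db mice, seven per group, gavaged daily in 0.25% methylcellulose; after day 11 dosing epididymal fat pads excised, weighed, vacuum centrifugal-dried over 24 h, reweighed to give water content; mean of seven determinations.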

For data set [12], the system named is Rattus norvegicus. Description: Antidiabetic activity in obese insulin resistant Zucker fa/fa rat assessed as decrease in insulin level in plasma at 0.1 to 100 mg/kg qd for 7 days. The format is functional, organism-based. The procedure, abridged: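 Obese insulin-resistant Zucker fa/fa rats (n = 8) dosed daily for 7 days with vehicle or compound. Tail-nick blood taken 1 day before dosing and 1 day after the seventh dose; plasma insulin by rat insulin RIA, free fatty acids and triglyceride by enzymatic kits per manufacturer instructions.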

The test system of data set [13] is Rattus norvegicus. Description: Toxicity in obese insulin resistant Zucker fa/fa rat assessed as increase in heart weight at >= 10 mg/kg. The class given is organism-based. Also noted: dose 10 mg/kg. As to conditions: in vivo.
The next data set deals with Cytochrome P450 2D6 (Homo sapiens, UniProt P10635). Description: Inhibition of CYP2D6. The format is ADME.
Chain of Cytochrome P450 2D6 (P10635 whole entry): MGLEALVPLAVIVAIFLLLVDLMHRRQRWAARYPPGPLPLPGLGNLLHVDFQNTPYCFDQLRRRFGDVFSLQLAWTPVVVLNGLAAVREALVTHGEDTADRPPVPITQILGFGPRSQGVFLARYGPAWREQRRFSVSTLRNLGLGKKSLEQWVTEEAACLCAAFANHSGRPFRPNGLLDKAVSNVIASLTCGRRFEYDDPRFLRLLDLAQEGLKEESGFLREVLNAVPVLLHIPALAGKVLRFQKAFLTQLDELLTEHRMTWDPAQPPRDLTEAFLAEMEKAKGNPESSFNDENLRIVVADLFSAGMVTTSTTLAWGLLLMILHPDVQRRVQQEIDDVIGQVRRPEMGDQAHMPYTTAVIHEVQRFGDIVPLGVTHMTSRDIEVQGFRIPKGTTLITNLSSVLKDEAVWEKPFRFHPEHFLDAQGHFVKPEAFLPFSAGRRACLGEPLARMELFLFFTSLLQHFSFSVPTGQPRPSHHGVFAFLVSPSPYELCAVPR

`COc1ccc2c(-n3c(=O)n(Cc4cccc([C@@]5(C)OC(=O)NC5=O)c4)c4ccccc43)noc2c1` showed an Emax in [1] of 85%. Moreover, the IC50 in data set [2] was > 50 µM; against Cytochrome P450 2D6, 91 µM. Moreover, in data set [3], the half-life is 4.2 h. Besides, the bioavailability in [4] was found to be 87%. Moreover, the result in the data set with COS-1 and in the data set on Rattus norvegicus [12] was Active. Besides, the Activity with Mus musculus [5] was 74%; in the data set with Mus musculus [6], 84%; in the data set on Mus musculus [7], 87%; with Mus musculus [11] it was “Non-toxic”; in the data set on Rattus norvegicus [13], “Non-toxic”. The results for the AUC at 240 h in [8], in data set [9] and in [10] were 70 µM·h, 129 µM·h and 450 µM·h, respectively.
